According to ChEMBL document CHEMBL4138113, “Novel propanamides as fatty acid amide hydrolase inhibitors” (Eur J Med Chem, 2017):
pIC50, pKi: −log10 of the molar value. The source made the active and inactive calls.

What was measured:
[1] = target: T1, Fatty-acid amide hydrolase 1 (Rattus norvegicus) (UniProt P97612); test: Inhibition of rat brain FAAH using [3H]AEA as substrate after 10 mins in presence of N-(3-Methylpyridin-2-yl)-2-(4-((2-(trifluoromethyl)pyridin-4-yl)amino)phenyl)propanamide by liquid scintillation counting analysis
T1 sequence (whole entry): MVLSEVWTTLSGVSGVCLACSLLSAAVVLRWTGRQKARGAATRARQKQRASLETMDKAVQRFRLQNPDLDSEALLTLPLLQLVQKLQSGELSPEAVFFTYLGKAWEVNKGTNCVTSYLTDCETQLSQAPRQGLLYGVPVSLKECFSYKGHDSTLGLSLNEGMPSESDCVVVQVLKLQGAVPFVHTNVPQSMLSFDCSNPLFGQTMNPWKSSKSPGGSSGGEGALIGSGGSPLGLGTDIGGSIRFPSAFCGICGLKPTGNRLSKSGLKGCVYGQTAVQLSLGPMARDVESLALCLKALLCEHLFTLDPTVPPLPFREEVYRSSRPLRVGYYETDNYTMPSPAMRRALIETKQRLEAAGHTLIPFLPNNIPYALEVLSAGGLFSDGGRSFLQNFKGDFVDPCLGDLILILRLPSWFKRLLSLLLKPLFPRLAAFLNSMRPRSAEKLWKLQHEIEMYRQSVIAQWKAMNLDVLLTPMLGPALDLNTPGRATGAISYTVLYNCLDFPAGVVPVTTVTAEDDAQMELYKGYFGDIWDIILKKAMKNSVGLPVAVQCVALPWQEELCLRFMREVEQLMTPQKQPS
Method in brief: (§1)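 Rat (Wistar or Sprague-Dawley) brain homogenate without cerebella, washed and pre-incubated 15 min at 37 °C to clear endogenous substrate. Compound (in ethanol or DMSO) was mixed with 1 µg protein on ice in 10 mM Tris-HCl, 1 mM EDTA, pH 7.4. Reaction used 0.5 µM [3H]AEA with fatty acid-free BSA for 10 min at 37 °C. It was stopped with charcoal/HCl, and supernatant tritium was counted. ≥5 half-log concentrations, ≥3 experiments; maximum inhibition = 100 − fitted bottom.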

[2] = target: T2, Prostaglandin G/H synthase 1 (Ovis aries) (UniProt P05979); test: Inhibition of recombinant ovine COX1 at 100 uM using arachidonic acid as substrate after 5 mins
T2 sequence (whole entry): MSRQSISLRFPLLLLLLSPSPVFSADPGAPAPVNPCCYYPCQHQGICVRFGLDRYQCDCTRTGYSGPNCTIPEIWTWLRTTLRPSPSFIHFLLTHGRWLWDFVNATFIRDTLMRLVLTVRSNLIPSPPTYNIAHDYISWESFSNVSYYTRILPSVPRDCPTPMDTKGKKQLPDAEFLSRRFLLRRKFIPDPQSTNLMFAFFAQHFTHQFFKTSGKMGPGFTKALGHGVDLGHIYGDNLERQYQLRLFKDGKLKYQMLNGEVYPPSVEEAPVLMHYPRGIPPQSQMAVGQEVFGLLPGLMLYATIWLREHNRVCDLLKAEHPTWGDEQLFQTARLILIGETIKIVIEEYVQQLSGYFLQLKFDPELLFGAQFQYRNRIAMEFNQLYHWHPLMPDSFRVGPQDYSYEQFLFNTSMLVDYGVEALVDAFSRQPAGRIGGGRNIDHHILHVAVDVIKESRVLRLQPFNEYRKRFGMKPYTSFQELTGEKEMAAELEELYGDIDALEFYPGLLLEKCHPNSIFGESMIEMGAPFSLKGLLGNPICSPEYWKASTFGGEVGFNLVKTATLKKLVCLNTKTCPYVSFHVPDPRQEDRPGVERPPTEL
Method in brief: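 Oxygen-electrode assay at room temperature in 0.1 M Tris-HCl, pH 7.4, with 1 µM haematin, 2 mM phenol, 5 mM EDTA and 10 µM (final) arachidonic acid or 2-AG. Compound in EtOH was added and a 5 min baseline recorded. The reaction was started with ovine COX-1 or human recombinant COX-2 (200 U), and oxygen consumption was read in 10 s blocks. Means ± SEM, n = 3-4.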

[3] = target: T3, Fatty-acid amide hydrolase 1 (Rattus norvegicus, UniProt P97612); test: Noncompetitive inhibition of rat brain FAAH using [3H]AEA as substrate after 10 mins by Dixon plot analysis
T3 sequence (P97612 whole entry): T1 sequence (whole entry)
Method in brief: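 Kinetic study in rat brain homogenate (1 µg protein per assay). [3H]AEA hydrolysis ran for 10 min at 37 °C in Tris-EDTA buffer, pH 7.4, with the AEA:fatty acid-free BSA ratio held at 1:~4.5 across substrate levels. Radioactivity was measured by charcoal separation and scintillation counting. Data were fitted to competitive, mixed-type and non-competitive models, and the best model was chosen by Akaike's criterion.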

[4] = target: T1, Fatty-acid amide hydrolase 1 (Rattus norvegicus); test: Reversible inhibition of rat brain FAAH at 0.03 to 1 uM using [3H]AEA as substrate preincubated for 60 mins followed by 20 fold compound dilution and subsequent substrate addition by liquid scintillation counting analysis
Method in brief: (§2)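 Rat brain homogenate at 20-fold normal strength was preincubated with vehicle or compound for 60 min, then diluted 20-fold and assayed with [3H]AEA for 10 min at 37 °C. In parallel, compound was added to vehicle-preincubated aliquots at the post-dilution free concentrations and at the undiluted final concentrations. Tritium was counted after charcoal separation.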

[5] = target: T1, Fatty-acid amide hydrolase 1 (Rattus norvegicus); test: Reversible inhibition of rat brain FAAH at 0.03 to 1 uM using [3H]AEA as substrate preincubated for 60 mins followed by substrate addition by liquid scintillation counting analysis; method in brief: as §2
[6] = target: T1, Fatty-acid amide hydrolase 1 (Rattus norvegicus); test: Inhibition of rat brain FAAH using [3H]AEA as substrate after 10 mins in presence of N-(3-Chloropyridin-2-yl)-2-(4-((2-(trifluoromethyl)pyridin-4-yl)amino)phenyl)propanamide by liquid scintillation counting analysis; method in brief: as §1
[7] = target: T1, Fatty-acid amide hydrolase 1 (Rattus norvegicus); test: Reversible inhibition of rat brain FAAH at 0.2 to 2 uM using [3H]AEA as substrate preincubated for 60 mins followed by 20 fold compound dilution and subsequent substrate addition by liquid scintillation counting analysis; method in brief: as §2
[8] = target: T4, Fatty-acid amide hydrolase 1 (Homo sapiens, UniProt O00519); test: Inhibition of FAAH (unknown origin) expressed in human HeLa cells transfected with empty vector using [3H]AEA as substrate after 2 hrs by liquid scintillation counting analysis; type: cell-based
T4 sequence (O00519 whole entry): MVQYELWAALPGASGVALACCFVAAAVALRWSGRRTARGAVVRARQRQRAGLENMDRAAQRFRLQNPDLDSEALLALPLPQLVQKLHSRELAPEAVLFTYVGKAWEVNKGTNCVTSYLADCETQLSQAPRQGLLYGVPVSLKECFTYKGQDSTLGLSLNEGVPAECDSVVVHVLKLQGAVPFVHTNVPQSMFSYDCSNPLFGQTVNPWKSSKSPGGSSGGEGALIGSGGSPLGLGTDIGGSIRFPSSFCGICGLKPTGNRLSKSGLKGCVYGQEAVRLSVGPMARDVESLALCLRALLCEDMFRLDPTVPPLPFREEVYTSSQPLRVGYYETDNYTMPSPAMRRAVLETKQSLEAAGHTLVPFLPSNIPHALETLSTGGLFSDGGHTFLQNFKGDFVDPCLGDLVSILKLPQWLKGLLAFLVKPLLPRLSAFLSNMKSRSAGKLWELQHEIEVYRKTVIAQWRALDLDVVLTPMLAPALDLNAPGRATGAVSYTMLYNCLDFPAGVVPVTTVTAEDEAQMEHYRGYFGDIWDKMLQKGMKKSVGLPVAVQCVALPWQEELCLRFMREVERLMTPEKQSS

| SMILES | inhibition [1] | inhibition [2] | pKi [3] | inhibition [4] | inhibition [5] | inhibition [6] | inhibition [7] | pIC50 [8] |
| --- | --- | --- | --- | --- | --- | --- | --- | --- |
| CC(C(=O)Nc1ncccc1Cl)c1ccc(Nc2ccnc(C(F)(F)F)c2)cc1 (stereo not drawn) | Active | Active | 6.96 | Active | Active | – | – | – |
| Cc1cccnc1NC(=O)C(C)c1ccc(Nc2ccnc(C(F)(F)F)c2)cc1 (stereo not drawn) | – | – | – | – | – | Active | Active | 5.60 |
